From ChEMBL document CHEMBL5712078, “BRD9 Inhibition, Alone or in Combination with Cytostatic Compounds as a Therapeutic Approach in Rhabdoid Tumors” (Int J Mol Sci, 2017)
Active and inactive are the calls of the source. No cut-off for these calls is given here.

Columns and labels:
[1] = system: BT-12; experiment: Induction of apoptosis in human BT-12 cells assessed as necrotic cells incubated for 72 hrs by flow cytometry analysis; format: functional, cell-based; details: dose 5-20 µM
In short: (§1)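 Annexin V/PI flow assay. G401 at 10,000 cells/mL and BT12 or Chla266 at 30,000 cells/mL were seeded in 12-well plates. Next day medium was replaced with medium holding I-BRD9 or BI-9564 at 0, 5, 10 or 20 µM final for 72 h. Cells were washed in PBS, stained with FITC-Annexin V and propidium iodide for 15 min in the dark at room temperature, then read by flow cytometry. Percentage of dead cells, n ≥3, mean ± SD, one-way ANOVA versus control.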

[2] = system: G-401; experiment: Induction of apoptosis in human G-401 cells assessed as necrotic cells at 10 uM incubated for 72 hrs by flow cytometry analysis (Rvb= 6.2+/-0.8 %); format: functional; in short: as §1
[3] = system: G-401; experiment: Induction of apoptosis in human G-401 cells assessed as necrotic cells at 5 uM incubated for 72 hrs by flow cytometry analysis (Rvb= 6.2+/-0.8 %); format: functional; in short: as §1
[4] = system: CHLA-266; experiment: Induction of cell cycle arrest in human CHLA-266 cells assessed as accumulation of cells at G1 phase incubated for 72 hrs by flow cytometry analysis; format: functional, cell-based; details: dose 5-20 µM
In short: (§2)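 72 h DAPI flow-cytometry cell-cycle assay. Chla266 in IMDM/20% FBS seeded at 30,000 cells/mL; G401 in DMEM/10% FBS at 10,000 cells/mL; 1 mL/well, 37 °C, 5% CO2. Next day the medium was replaced with inhibitor at final 0, 5, 10 or 20 µM. Cells were harvested, PBS-washed, and the G1 percentage was read. n ≥ 3, mean ± SD, one-way ANOVA vs control.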

[5] = system: BT-12; experiment: Induction of apoptosis in human BT-12 cells assessed as necrotic cells at 10 uM incubated for 72 hrs by flow cytometry analysis (reference value: 10.1+/-2.2%); format: functional; in short: as §1
[6] = system: G-401; experiment: Anti-proliferative activity against human G-401 cells assessed as cell viability incubated for 144 hrs by MTT assay; format: functional, cell-based; details: G-401, 144 h
In short: (§3)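 MTT proliferation assay. Cells were seeded at 3000 (BT16, KD, G401) or 5000 (BT12, Chla266) cells per well and drug was added after 24 h, final 0.001–100 µM. Read at 72 or 144 h; 144 h wells got fresh medium and drug on day 3. MTT for 3 h, formazan dissolved in isopropanol/0.04 N HCl, absorbance at 570/630 nm. Technical triplicates, ≥3 independent runs, IC50 derived.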

[7] = system: G-401; experiment: Induction of cell cycle arrest in human G-401 cells assessed as accumulation of cells at G1 phase incubated for 72 hrs by flow cytometry analysis; format: functional, cell-based; details: dose 5-20 µM; in short: as §2
[8] = system: G-401; experiment: Anti-proliferative activity against human G-401 cells assessed as cell viability incubated for 72 hrs by MTT assay; format: functional, cell-based; details: G-401, 72 h; in short: as §3
[9] = system: G-401; experiment: Induction of apoptosis in human G-401 cells assessed as necrotic cells incubated for 72 hrs by flow cytometry analysis; format: functional, cell-based; details: dose 5-20 µM; in short: as §1
[10] = system: CHLA-266; experiment: Induction of cell cycle arrest in human CHLA-266 cells assessed as accumulation of cells at G1 phase at 10 uM incubated for 72 hrs by flow cytometry analysis (Rvb =74.1+/-3.2%); format: functional
In short: (§4)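 Cell cycle. Seeding and 72 h treatment as for the apoptosis assay, with I-BRD9 or BI-9564 at 0, 5, 10 or 20 µM final. A 100 µL cell suspension was stained with DAPI and read by flow cytometry. Percentage of cells in G1, n ≥3, mean ± SD, one-way ANOVA versus control.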

[11] = system: BT-12; experiment: Anti-proliferative activity against human BT-12 cells assessed as cell viability incubated for 144 hrs by MTT assay; format: functional, cell-based; details: BT-12, 144 h; in short: as §3
[12] = system: BT-12; experiment: Induction of apoptosis in human BT-12 cells assessed as necrotic cells at 5 uM incubated for 72 hrs by flow cytometry analysis (reference value: 10.1+/-2.2%); format: functional; in short: as §1
[13] = Anti-proliferative activity against human KD cells assessed as cell viability incubated for 72 hrs by MTT assay; format: functional, cell-based; in short: as §3
[14] = system: BT-12; experiment: Induction of cell cycle arrest in human BT-12 cells assessed as accumulation of cells at G1 phase incubated for 72 hrs by flow cytometry analysis; format: functional, cell-based; details: dose 5-20 µM; in short: as §4
[15] = system: CHLA-266; experiment: Anti-proliferative activity against human CHLA-266 cells assessed as cell viability incubated for 72 hrs by MTT assay; format: functional, cell-based; details: CHLA-266, 72 h; in short: as §3
[16] = system: CHLA-266; experiment: Induction of apoptosis in human CHLA-266 cells assessed as necrotic cells at 20 uM incubated for 72 hrs by flow cytometry analysis (Rvb= 5.4+/-1.0 %); format: functional; in short: as §1
[17] = system: CHLA-266; experiment: Induction of cell cycle arrest in human CHLA-266 cells assessed as accumulation of cells at G1 phase at 5 uM incubated for 72 hrs by flow cytometry analysis (reference value: 74.1+/-3.2%); format: functional; in short: as §4
[18] = Anti-proliferative activity against human KD cells assessed as cell viability incubated for 144 hrs by MTT assay; format: functional, cell-based; in short: as §3
[19] = system: BT-12; experiment: Induction of apoptosis in human BT-12 cells assessed as necrotic cells at 20 uM incubated for 72 hrs by flow cytometry analysis (Rvb=10.1+/-2.2%); format: functional; in short: as §1
[20] = system: CHLA-266; experiment: Induction of cell cycle arrest in human CHLA-266 cells assessed as accumulation of cells at G1 phase at 20 uM incubated for 72 hrs by flow cytometry analysis (reference value: 74.1+/-3.2%); format: functional; in short: as §4
[21] = system: BT-12; experiment: Induction of cell cycle arrest in human BT-12 cells assessed as accumulation of cells at G1 phase at 5 uM incubated for 72 hrs by flow cytometry analysis (reference value: 65+/-3.9%); format: functional; in short: as §4
[22] = system: G-401; experiment: Induction of cell cycle arrest in human G-401 cells assessed as accumulation of cells at G1 phase at 10 uM incubated for 72 hrs by flow cytometry analysis (reference value: 51.7+/-2%); format: functional; in short: as §2
[23] = Anti-proliferative activity against human BT-16 cells assessed as cell viability incubated for 72 hrs by MTT assay; format: functional, cell-based; details: BT-16, 72 h; in short: as §3
[24] = system: CHLA-266; experiment: Induction of apoptosis in human CHLA-266 cells assessed as necrotic cells incubated for 72 hrs by flow cytometry analysis; format: functional, cell-based; details: dose 5-20 µM; in short: as §1
[25] = system: CHLA-266; experiment: Induction of apoptosis in human CHLA-266 cells assessed as necrotic cells at 5 uM incubated for 72 hrs by flow cytometry analysis (Rvb= 5.4+/-1.0%); format: functional; in short: as §1
[26] = system: CHLA-266; experiment: Cytotoxicity against human CHLA-266 cells assessed as change in cell viability at 5 to 20 uM treated for 72 hrs; format: functional, cell-based; details: dose 5-20 µM; in short: as §1
[27] = system: BT-12; experiment: Induction of cell cycle arrest in human BT-12 cells assessed as accumulation of cells at G1 phase at 20 uM incubated for 72 hrs by flow cytometry analysis (reference value: 65+/-3.9%); format: functional; in short: as §4
[28] = system: G-401; experiment: Induction of apoptosis in human G-401 cells assessed as necrotic cells at 20 uM incubated for 72 hrs by flow cytometry analysis (Rvb= 6.2+/-0.8 %); format: functional; in short: as §1
[29] = system: G-401; experiment: Induction of cell cycle arrest in human G-401 cells assessed as accumulation of cells at G1 phase at 5 uM incubated for 72 hrs by flow cytometry analysis (reference value: 51.7+/-2%); format: functional; in short: as §2
[30] = system: BT-12; experiment: Anti-proliferative activity against human BT-12 cells assessed as cell viability incubated for 72 hrs by MTT assay; format: functional, cell-based; details: BT-12, 72 h; in short: as §3
[31] = system: CHLA-266; experiment: Anti-proliferative activity against human CHLA-266 cells assessed as cell viability incubated for 144 hrs by MTT assay; format: functional, cell-based; details: CHLA-266, 144 h; in short: as §3
[32] = system: BT-12; experiment: Induction of cell cycle arrest in human BT-12 cells assessed as accumulation of cells at G1 phase at 10 uM incubated for 72 hrs by flow cytometry analysis (reference value: 65+/-3.9%); format: functional; in short: as §4
[33] = system: CHLA-266; experiment: Induction of apoptosis in human CHLA-266 cells assessed as necrotic cells at 10 uM incubated for 72 hrs by flow cytometry analysis (Rvb= 5.4+/-1.0 %); format: functional; in short: as §1

With `COc1cc(-c2cn(C)c(=O)c3cnccc23)c(OC)cc1CN(C)C` the Activity [1] was “Dose-Dependent Effect”, the Activity [2] was 7.3% and the Activity [3] was 6.8%. The Activity [4] was “Dose-Dependent Effect”, the Activity [5] was 15.9% and the IC50 [6] was 10.8 µM. The Activity [7] was “Dose-Dependent Effect”, the IC50 [8] was 12.5 µM and the Activity [9] was “Dose-Dependent Effect”. For the same molecule, the Activity [10] was 81.2%, the IC50 [11] was 17.2 µM and the Activity [12] was 14.2%. The IC50 [13] was 22.3 µM, the Activity [14] was “Dose-Dependent Effect” and the IC50 [15] was greater than 100 µM. For the same molecule, the Activity [16] was 12.9%, the Activity [17] was 80% and the IC50 [18] was 10.8 µM. The Activity [19] was 17.3%, the Activity [20] was 83.6% and the Activity [21] was 73.1%. The Activity [22] was 59.5%, the IC50 [23] was 15.9 µM and the Activity [24] was “Dose-Dependent Effect”. The Activity [25] was 10%, the Activity [26] was “Active” and the Activity [27] was 78.9%. For the same molecule, the Activity [28] was 7.6%, the Activity [29] was 57.6% and the IC50 [30] was greater than 100 µM. It also gave an IC50 [31] of 33.7 µM, an Activity [32] of 74% and an Activity [33] of 11%.
